Data as given in ChEMBL document CHEMBL4619791, “3-Difluoroalkyl Quaternary Oxindoles Inhibit Macrophage Pyroptosis by Blocking Inflammasome Recruitment of Caspase-1” (ACS Med Chem Lett, 2020).
The source made the active and inactive calls. The calls are words filed in the database; no cut-off is given here.

Legend:
[1] = tested on: J774.A1; assay: Inhibition of pyroptosis in LPS-primed immortalized mouse […] cells assessed as reduction in nigericin-induced IL-beta secretion by imaging analysis; type: functional
[2] = Toxicity in zebrafish embryo; set-up: species or system Danio rerio; details: in vivo
In short: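 Zebrafish embryos exposed to compound. EC100 is the concentration at which all treated embryos show early lethality, embryonic defects or developmental delay.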

[3] = tested on: BMDM; assay: Inhibition of pyroptosis in LPS-primed C57BL/6 mouse primary BMDM assessed as reduction in nigericin-induced cell death by Alamar blue assay; type: functional, cell-based
In short: (§1)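 Primary murine macrophages primed with LPS and stimulated with nigericin across a dose range. IL-1β release, LDH release and Alamar blue measured. Means ± SE, ≥3 experimental replicates.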

[4] = tested on: THP-1; assay: Inhibition of pyroptosis in LPS-primed human THP1 assessed as reduction in nigericin-induced cell death at 0.1 to 20 uM by LDH assay; type: functional, cell-based
In short: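 THP-1 cells induced to pyroptosis. Cell death read by LDH release and pore formation by PI uptake. Means ± SE, ≥3 experimental replicates.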

[5] = target: T1, Gastrin/cholecystokinin type B receptor (Mus musculus) (UniProt P56481); assay: Antagonist activity at CCKB receptor in immortalized mouse […] cells assessed as inhibition of nigericin-induced pyroptosis at 5 uM; type: cell-based; details: J774.A1
T1 sequence (whole entry): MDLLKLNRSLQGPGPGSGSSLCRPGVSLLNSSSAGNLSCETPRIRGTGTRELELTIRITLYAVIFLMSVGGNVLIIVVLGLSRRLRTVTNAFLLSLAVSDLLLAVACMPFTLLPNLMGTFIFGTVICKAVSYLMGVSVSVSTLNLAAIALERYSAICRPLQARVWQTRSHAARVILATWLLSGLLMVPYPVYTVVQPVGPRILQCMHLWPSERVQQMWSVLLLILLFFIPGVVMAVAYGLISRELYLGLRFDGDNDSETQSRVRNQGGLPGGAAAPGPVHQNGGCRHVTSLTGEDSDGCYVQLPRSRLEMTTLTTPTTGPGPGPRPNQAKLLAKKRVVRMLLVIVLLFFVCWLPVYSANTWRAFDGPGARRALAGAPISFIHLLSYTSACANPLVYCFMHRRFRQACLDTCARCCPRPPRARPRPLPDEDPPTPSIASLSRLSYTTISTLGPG
In short: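 CCKB antagonists netazepide and proglumide were given to immortalized macrophages, with pyroptosis induced by nigericin.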

[6] = target: T2, Gasdermin-D (Homo sapiens) (UniProt P57764); assay: Inhibition of N-terminal GSDMD p30 fragment-mediated pyroptotic-cell death in doxycyclin-treated human HEK293T cells assessed as cell death at 5 uM by LDH assay; type: cell-based; details: HEK-293T
T2 sequence (whole entry): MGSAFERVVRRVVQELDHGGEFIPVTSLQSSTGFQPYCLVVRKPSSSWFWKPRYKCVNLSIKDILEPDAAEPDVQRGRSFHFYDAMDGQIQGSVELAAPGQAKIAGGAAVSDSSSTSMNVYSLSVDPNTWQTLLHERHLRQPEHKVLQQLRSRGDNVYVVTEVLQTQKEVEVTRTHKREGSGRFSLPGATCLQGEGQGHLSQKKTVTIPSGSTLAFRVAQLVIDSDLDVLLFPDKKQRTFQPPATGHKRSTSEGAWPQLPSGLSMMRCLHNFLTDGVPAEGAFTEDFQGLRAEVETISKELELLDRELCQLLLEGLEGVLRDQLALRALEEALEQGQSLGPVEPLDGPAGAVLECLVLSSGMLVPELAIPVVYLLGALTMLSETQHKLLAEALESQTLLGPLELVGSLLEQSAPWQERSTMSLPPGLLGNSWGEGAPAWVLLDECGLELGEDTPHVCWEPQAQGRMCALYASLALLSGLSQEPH

[7] = target: T3, Caspase-1 (Mus musculus) (UniProt P29452); assay: Inhibition of caspase-1 activity in LPS-primed immortalized mouse […] cells assessed as reduction in nigericin-induced GSDMD cleavage at 5 uM by Western blot analysis; type: cell-based; details: J774.A1
T3 sequence (whole entry): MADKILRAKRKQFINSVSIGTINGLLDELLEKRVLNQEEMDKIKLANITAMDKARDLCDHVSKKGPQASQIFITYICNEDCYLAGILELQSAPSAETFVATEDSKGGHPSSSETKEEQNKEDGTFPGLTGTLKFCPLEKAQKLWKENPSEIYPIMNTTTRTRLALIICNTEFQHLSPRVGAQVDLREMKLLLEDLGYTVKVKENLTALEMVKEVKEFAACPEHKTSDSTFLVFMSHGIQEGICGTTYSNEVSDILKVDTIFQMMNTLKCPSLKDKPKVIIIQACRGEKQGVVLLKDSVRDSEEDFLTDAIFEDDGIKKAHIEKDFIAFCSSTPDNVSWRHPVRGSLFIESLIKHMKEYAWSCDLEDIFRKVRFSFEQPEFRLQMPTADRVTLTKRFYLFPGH
In short: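 Western blot for GSDMD cleavage in immortalized macrophages, with tubulin as loading control. Representative of n ≥ 3 independent experiments.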

[8] = target: T4, Caspase-8 (Mus musculus) (UniProt O89110); assay: Inhibition of caspase-8 activity in LPS-primed immortalized mouse […] cells assessed as reduction in nigericin-induced caspase-8 cleavage at 5 uM by Western blot analysis; type: cell-based; details: J774.A1
T4 sequence (whole entry): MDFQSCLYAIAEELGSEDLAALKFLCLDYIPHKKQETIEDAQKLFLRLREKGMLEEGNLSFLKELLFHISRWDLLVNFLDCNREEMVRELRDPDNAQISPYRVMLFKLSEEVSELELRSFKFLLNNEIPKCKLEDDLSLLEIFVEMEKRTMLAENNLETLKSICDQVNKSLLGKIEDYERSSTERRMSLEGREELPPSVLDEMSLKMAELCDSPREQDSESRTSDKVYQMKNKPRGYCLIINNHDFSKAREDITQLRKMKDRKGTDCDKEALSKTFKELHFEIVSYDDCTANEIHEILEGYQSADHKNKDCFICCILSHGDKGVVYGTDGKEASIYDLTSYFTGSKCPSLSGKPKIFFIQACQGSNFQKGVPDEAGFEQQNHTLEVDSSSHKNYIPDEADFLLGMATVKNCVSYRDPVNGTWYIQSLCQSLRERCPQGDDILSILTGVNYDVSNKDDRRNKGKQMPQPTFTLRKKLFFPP
In short: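 Western blot of full-length and cleaved caspase-1 and caspase-8 in J774A.1 cells after nigericin, with tubulin as loading control. Bands quantified as bar graphs.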

[9] = tested on: BMDM; assay: Induction of ROS generation in LPS-primed C57BL/6 mouse primary BMDM assessed as increase in nigericin-induced ROS level at 5 uM by DCFH-DA probe based FACS analysis; type: functional, cell-based
In short: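 Nigericin-stimulated macrophages loaded with DCFH-DA; ROS read as a shift in fluorescence by flow cytometry.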

[10] = tested on: Mus musculus; assay: (§2) Antiinflammatory activity against LPS-induced sepsis C57BL/6J mouse model assessed as reduction in alveolar exudate at 20 mg/kg, iv administered as single dose for 1 hr prior to LPS challenge and measured after 48 hrs by hematoxylin-eosin staining based inverted microscopy analysis; type: functional, organism-based
[11] = tested on: Mus musculus; assay: as §2, with “epithelial architecture damage” for “exudate”; type: functional, organism-based
[12] = tested on: BMDM; assay: Inhibition of pyroptosis in LPS-primed C57BL/6 mouse primary BMDM assessed as reduction in nigericin-induced cell death by LDH assay; type: functional, cell-based; in short: as §1

In the case of `CCOC(CN1C(=O)C(NC(=O)Nc2ccc(C)cc2)(C(F)(F)C(=O)Nc2ccc(C)cc2)c2ccccc21)OCC` (configuration not stated), the Activity [1] is reported as 92.13 pg/mL, the EC100 [2] is reported as greater than 50 µM and the inhibition [3] is reported as “Dose-dependent effect”. For the same molecule, the inhibition [4] was “Active”, the Activity [5] was “inactive” and the inhibition [6] was “inactive”. For the same molecule, the inhibition [7] was “Active”, the inhibition [8] was “inactive” and the Activity [9] was “Active”. For the same molecule, the Activity [10] was “Active”, the Activity [11] was “Active” and the inhibition [12] was “Dose-dependent effect”.
